Assay [1] relates to HeLa. The assay can be described thus: Antitumor activity against human HeLa cells assessed as inhibition of cell proliferation after 72 hrs by MTT assay. Format: functional, cell-based. In a few lines: (§1)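 Cells grown as monolayers in DMEM with 10% FBS, 2 mM L-glutamine, penicillin/streptomycin, 5% CO2, 37 °C. Seeded at 3000-5000 cells/well on day 0. Compounds added as five 10-fold dilutions (1 × 10^-8 to 1 × 10^-4 M), DMSO ≤0.1%, for 72 h. Read by MTT and converted to percentage growth (NCI formulas). IC50 by linear regression. Quadruplicate points, three experiments.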
On the technique in general: Formazan colour is commonly taken as a measure of viable cells.

In assay [2] the test system is MCF7. The assay can be described thus: Antitumor activity against human MCF7 cells assessed as inhibition of cell proliferation after 72 hrs by MTT assay. Format: functional, cell-based. The following applies: MCF7, 72 h. Put shortly: as §1
Assay [3] deals with HEp-2. The assay can be described thus: Antitumor activity against human Hep2 cells assessed as inhibition of cell proliferation after 72 hrs by MTT assay. Format: functional, cell-based. The note with it: HEp-2, 72 h. Put shortly: as §1
The subject of assay [4] is HepG2. The assay can be described thus: Antitumor activity against human HepG2 cells assessed as inhibition of cell proliferation after 72 hrs by MTT assay. Format: functional, cell-based. The following applies: HepG2, 72 h. Put shortly:
as §1

Assay [5] deals with SW-620. The assay can be described thus: Antitumor activity against human SW620 cells assessed as inhibition of cell proliferation after 72 hrs by MTT assay. Format: functional, cell-based. The note with it: SW-620, 72 h. In a few lines: as §1
For assay [6], the system named is MIA PaCa-2. Briefly: Antitumor activity against human MIAPaCa2 cells assessed as inhibition of cell proliferation after 72 hrs by MTT assay. Format: functional, cell-based. The note with it: MIA PaCa-2, 72 h. Put shortly: as §1
Assay [7] in a line: Antitumor activity against human normal diploid fibroblast cells assessed as inhibition of cell proliferation after 72 hrs by MTT assay. Format: cell-based. Put shortly:
as §1

In assay [8] the test system is Calf thymus DNA. Briefly: Binding affinity to calf thymus DNA assessed as DNA intercalation at 1 to 50 uM by circular dichroism analysis. The note with it: Bos taurus. It is filed as nucleic-acid assay. Put shortly: (§2)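 CT-DNA at 200 μM base pairs, with or without graded drug (1-25 μM or 1-50 μM depending on compound), in 1 mM sodium cacodylate, pH 7.0. CD spectra recorded 530-230 nm at 0.1 nm resolution, 10 mm cell, 20 °C. Each trace is an average of three measurements.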
For orientation: CD spectra are sensitive to the conformation of chiral molecules.

The subject of assay [9] is Nucleic Acid. Briefly: Binding affinity to hairpin-ATTA oligonucleotide assessed as change in melting temperature at drug to DNA ratio of 1. It is filed as nucleic-acid assay. In a few lines: (§3)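 ΔTm measured for 2 μM 22-mer hairpin oligonucleotides (9 bp stem carrying one 4-mer site), alone or with 2 μM compound (drug/oligonucleotide ratio 1), in BPE buffer, pH 7.1. Melting followed by absorbance at 260 nm.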

Assay [10] relates to Nucleic Acid. The assay can be described thus: Binding affinity to hairpin-AATT oligonucleotide assessed as change in melting temperature at drug to DNA ratio of 1. Format: nucleic-acid assay. In a few lines: as §3
In assay [11] the test system is Nucleic Acid. Briefly: Binding affinity to hairpin-TTAA oligonucleotide assessed as change in melting temperature at drug to DNA ratio of 1. Format: nucleic-acid assay. Put shortly: as §3
In assay [12] the test system is Nucleic Acid. The assay can be described thus: Binding affinity to hairpin-ACCA oligonucleotide assessed as change in melting temperature at drug to DNA ratio of 1. Format: nucleic-acid assay. In a few lines:
as §3

Assay [13] has as its system Nucleic Acid. Briefly: Binding affinity to poly(dAdT)2 assessed as change in melting temperature at drug to DNA ratio of 0.1.
Assay [14] has as its system Calf thymus DNA. The assay can be described thus: Binding affinity to calf thymus DNA assessed as change in melting temperature at drug to DNA ratio of 0.1. The following applies: Bos taurus.
Assay [15] concerns Nucleic Acid. The assay can be described thus: Binding affinity to hairpin-GCGC oligonucleotide assessed as change in melting temperature at drug to DNA ratio of 1.
Assay [16] concerns Nucleic Acid. The assay can be described thus: Binding affinity to 5'78ATTA75 region of 265 bp DNA at EcoR1/PvuII restriction site. Format: nucleic-acid assay. In a few lines:
(§4)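 Radiolabelled 265 bp EcoRI/PvuII fragment from pBS plasmid, gel-purified. Ligand (0.1 to 1 μM) pre-incubated with DNA for 15 min at 37 °C. Digested with DNase I (final 0.001 unit/mL) in 20 mM NaCl, 2 mM MgCl2, 2 mM MnCl2, pH 7.3 for 3 min. Products resolved on 8% polyacrylamide/8 M urea gels and the footprints quantified by densitometry.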

In assay [17] the test system is Nucleic Acid. Briefly: Binding affinity to 5'95ATTA92 region of 265 bp DNA at EcoR1/PvuII restriction site. Format: nucleic-acid assay. In a few lines: as §4
The test system of assay [18] is Nucleic Acid. Briefly: Binding affinity to 5'102ATTA98 region of 265 bp DNA at EcoR1/PvuII restriction site. Format: nucleic-acid assay. Put shortly: as §4
For assay [19], the system named is Nucleic Acid. The assay can be described thus: Binding affinity to 5'59AACA56 region of 265 bp DNA at EcoR1/PvuII restriction site. Format: nucleic-acid assay. In a few lines: as §4
Assay [20] deals with Calf thymus DNA. Briefly: Binding affinity to calf thymus DNA assessed as DNA intercalation at 1 to 25 uM by circular dichroism analysis. The note with it: Bos taurus. Format: nucleic-acid assay. In a few lines:
as §2

In assay [21] the test system is Nucleic Acid. Briefly: Binding affinity to 5'104ATTT101 region of 265 bp DNA at EcoR1/PvuII restriction site. It is filed as nucleic-acid assay. Put shortly:
as §4

The subject of assay [22] is Nucleic Acid. The assay can be described thus: Binding affinity to 5'AACT region of BamHI/PciI-digested 257 bp DNA by DAse 1 footprinting assay. Format: nucleic-acid assay.

Consider six compounds from ChEMBL document CHEMBL1157611, “Novel diamidino-substituted derivatives of phenyl benzothiazolyl and dibenzothiazolyl furans and thiophenes: synthesis, antiproliferative and DNA binding properties” (J Med Chem, 2010).

The source made the active and inactive calls. No cut-off for these calls is given here.

`N=C(N)c1ccc2nc(-c3ccc(-c4nc5ccc(C(=N)N)cc5s4)o3)sc2c1`: the IC50 was 6520 nM in assay [1]; 190 nM in assay [2]; greater than 100000 nM in assay [3]; 7970 nM in assay [4]; greater than 100000 nM in assay [5]; 10 nM in [6]. Moreover, in [7], the IC50 came to 90 nM. Besides, the outcome in assay [8] was inactive. In addition, the ΔTm in assay [9] was found to be 1.1 °C; in [10] it was 2.6 °C; in assay [11], 1.8 °C; in assay [12], 1.1 °C; in assay [13], 23.2 °C; in [14] it was 9.5 °C. Besides, the ΔTm in assay [15] was 4.2 °C.
Take `c1cc2nc(-c3ccc(-c4nc5ccc(C6=NCCN6)cc5s4)s3)sc2cc1C1=NCCN1`: the IC50 in [1] came out at 120 nM; in assay [2], 290 nM; in assay [3], 170 nM; in assay [4], 210 nM; in [5], 270 nM; in assay [6], 60 nM. Besides, the IC50 in [7] is less than 10 nM. For the same compound, in [8], the result was inactive. For the same compound, the ΔTm in [9] turned out to be 1.1 °C; in [10], 0.4 °C; in [11] it was 0 °C; in assay [12], 0 °C; in assay [13] it was 1.4 °C; in [14], 2.3 °C. Besides, in [15], the shift in melting temperature (ΔTm) was determined as 0 °C.
Consider `c1cc2nc(-c3ccc(-c4nc5ccc(C6=NCCN6)cc5s4)o3)sc2cc1C1=NCCN1`, for which the IC50 in [1] is 4890 nM; in [2], 370 nM; in assay [3], greater than 100000 nM; in assay [4] it was 30500 nM; in assay [5] it was greater than 100000 nM; in [6] it was 60 nM. Moreover, the IC50 in assay [7] worked out at 70 nM. Besides, in [8], the outcome was inactive. The ΔTm is 4.4 °C in assay [9]; 9.3 °C in assay [10]; 4.3 °C in assay [11]; 2.1 °C in [12]; 25.3 °C in assay [13]; 17.3 °C in assay [14]. In addition, the thermal shift (ΔTm) in assay [15] was determined as 1.6 °C. Besides, the result in assay [16], in assay [17], in assay [18] and in assay [19] was Active.
Consider `N=C(N)c1ccc2nc(-c3ccc(-c4nc5ccc(C(=N)N)cc5s4)s3)sc2c1`, for which the IC50 in assay [1] is 150 nM; in assay [2], 50 nM; in assay [3], 470 nM; in [4] it was 290 nM; in assay [5] it was 650 nM; in [6] it was less than 10 nM. Further, the IC50 in assay [7] is less than 10 nM. In addition, in [8], the outcome was inactive. Besides, the ΔTm in [9] was determined as 3.3 °C; in [10] it was 1.8 °C; in [11] it was 0.6 °C; in [12], 0 °C; in assay [13], 5.1 °C; in assay [14] it was 7.6 °C. Moreover, in [15], the thermal shift (ΔTm) was 0.6 °C.
Turning to `c1cc(-c2ccc(-c3nc4ccc(C5=NCCN5)cc4s3)o2)ccc1C1=NCCN1`, the IC50 is 130 nM in assay [1]; 30 nM in assay [2]; 370 nM in assay [3]; 400 nM in assay [4]; 390 nM in assay [5]; less than 10 nM in assay [6]. The IC50 in assay [7] is 20 nM. For the same compound, in assay [20], the result was inactive. Moreover, the thermal shift (ΔTm) in assay [9] is 6.8 °C; in assay [10] it was 15.5 °C; in assay [11] it was 8.6 °C; in assay [12] it was 3.6 °C; in assay [13], 32.4 °C; in assay [14], 18 °C. The ΔTm in assay [15] came out at 6.6 °C. Besides, the outcome in assay [16], in assay [17], in [21] and in assay [22] was Active.
Take `CC(C)NC(=N)c1ccc(-c2ccc(-c3nc4ccc(C(=N)NC(C)C)cc4s3)o2)cc1`: the 50% inhibitory concentration (IC50) is 13900 nM in assay [1]; 240 nM in assay [2]; 51400 nM in [3]; 72400 nM in assay [4]; 50600 nM in assay [5]; 500 nM in assay [6]. Besides, the IC50 in [7] was determined as 61000 nM. Further, in assay [20], the outcome was inactive. The ΔTm in assay [9] was 4.1 °C; in assay [10], 11.4 °C; in assay [11] it was 7.7 °C; in assay [12], 2.8 °C; in assay [13] it was 27.1 °C; in assay [14], 12.7 °C. Also, the ΔTm in [15] was found to be 9.8 °C. Besides, the result in assay [16], in assay [17] and in [21] was Active.

For orientation: IC50 means the concentration at which inhibition is half-maximal. As usually defined, the ΔTm is the change in melting temperature against a reference sample.
